# Compounds with a hit are over-represented: about 4.5% of the library has one in this group of screens.
# MrgX1 PAM: human MrgX1 positive allosteric modulation, primary screen | Q96LB2 | MrgX1-HEK293, Fluo-4 calcium flux, FDSS; stronger effect = higher value | B-score at 10 µM | hit rate 0.63% among 310,000;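 active = plate-corrected calcium response at least 3 library SD above typical, normal starting fluorescence, not activating the receptor alone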;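 note: compound read alongside a low EC10 to EC30 dose of BAM8-22 agonist; peak minus trough fluorescence over baseline measured at the second addition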
# RGS4 inh: inhibitors of human RGS4. HEK293 M3R/RGS4 inducible, Fluo-4 calcium flux; stronger effect = higher value; triggered by carbachol at its EC20. hit rate 0.45% among 310,000. B-score at 10 µM. P49798;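 active = B-score, a plate-corrected calcium signal, over three deviations above library mean, with baseline fluorescence within five deviations of library mean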;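 note: RGS4 expression induced by doxycycline in cells with stable M3 receptor; B-score is computed from the integrated fluorescence ratio over baseline after carbachol; higher B-score means a larger calcium signal and so more RGS4 inhibition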
# Target sequence (P49798 whole entry, looked up): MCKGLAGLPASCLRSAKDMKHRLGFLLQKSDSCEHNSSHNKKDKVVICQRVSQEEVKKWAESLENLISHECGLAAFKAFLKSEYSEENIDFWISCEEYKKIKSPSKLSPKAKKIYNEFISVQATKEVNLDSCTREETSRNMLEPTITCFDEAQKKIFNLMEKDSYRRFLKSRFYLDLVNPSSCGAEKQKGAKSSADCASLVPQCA
# RGS4 act: potentiators or activators of RGS4. hit rate 0.92% among 310,000. B-score at 10 µM. HEK293 M3R/inducible RGS4, carbachol calcium flux Fluo4; stronger effect = lower value;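 active = B-score of the integrated calcium signal more than 4 SD below the library mean, with starting fluorescence not abnormally high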;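 note: negative B-score means reduced calcium response which marks RGS4 activation or potentiation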
#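 Assay system: HEK293 FlpIn-TREx cells, stable M3R, doxycycline-inducible RGS4 / Probe or stimulus: carbachol, ECmax concentration / Times: overnight RGS4 induction, 30 min dye load 37 °C, 20 min compound RT / Signal: kinetic calcium fluorescence imaging with Fluo4-AM dye, 2 µM / Measure: Agonist-evoked peak-minus-minimum fluorescence over baseline, integrated ratio, B score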
# MrgX1 agonist: human MrgX1 receptor agonism, primary screen; B-score at 10 µM; MrgX1-HEK293 cells, Fluo-4 calcium fluorescence, agonist mode; stronger effect = higher value; Q96LB2; hit rate 0.44% among 310,000;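 active = calcium response B-score plate-corrected fluorescence ratio at least 3 library SD, with starting fluorescence B-score inside 5 SD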
#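 System: HEK293 cells stably expressing human MrgX1 receptor; Dosing: test compound in the initial addition of three; Schedule: overnight plating, then 30 min 37 °C plus 30 min room-temperature dye loading; Detection: kinetic calcium dye fluorescence, Fluo-4 NW; Controls: per-plate positive and negative controls for Z′ factor.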
# MrgX1 antag: antagonists of human MrgX1 receptor; Q96LB2; MRGX1-HEK293 calcium flux, Fluo-4, BAM8-22 antagonism; stronger effect = lower value; B-score at 10 µM; hit rate 1.3% among 310,000;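 active = calcium-response B-score plate-corrected more than 3 library SD below zero, starting fluorescence within 5 deviations, no agonist response on first addition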;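 note: peak minus trough fluorescence over baseline after final BAM8-22 challenge near maximal dose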
# PHOSPHO1 block: inhibitors of human PHOSPHO1 phosphatase; recombinant PHOSPHO1, absorbance phosphatase assay; Q8TCT1; hit rate 1.1% among 290,000; inhibition, % at 13.3 µM; in the data active = inhibition above about 60%
# Target sequence (Q8TCT1 whole entry, looked up): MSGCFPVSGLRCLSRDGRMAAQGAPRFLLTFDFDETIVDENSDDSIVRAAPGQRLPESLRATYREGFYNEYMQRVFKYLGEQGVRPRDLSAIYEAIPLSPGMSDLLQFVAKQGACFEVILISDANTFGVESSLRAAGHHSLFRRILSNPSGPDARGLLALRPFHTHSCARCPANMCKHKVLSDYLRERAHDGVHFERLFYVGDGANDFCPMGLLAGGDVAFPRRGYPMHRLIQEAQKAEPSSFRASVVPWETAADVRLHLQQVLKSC
# MrgX1 ant reconf: human MrgX1 receptor antagonism, re-confirmation screen. shares compounds with MrgX1 antag. MrgX1-HEK293, BAM8-22 calcium flux, Fluo-4; stronger effect = lower value. remaining BAM8-22 calcium response % of control (stronger effect = lower value), % at 10 µM. hit rate 19% among 2,300;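 active = remaining agonist calcium response no higher than 100% minus 3 SD of agonist-only control wells, with starting fluorescence near control levels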;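 note: agonist BAM8-22 given at a near maximal EC90 to ECmax level; peak minus minimum fluorescence divided by baseline after agonist addition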
# HEK293 Ca flux: MrgX1 antagonist counter-screen hit in parental HEK293 cells | shares compounds with MrgX1 antag | Fluo-4 calcium fluorescence, FDSS | fluorescence ratio F(max-min)/F0 at 10 µM | hit rate 2% among 4,000;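 active = duplicate-averaged calcium fluorescence ratio at least three times the standard deviation of buffer wells, a nonspecific response in parental cells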
# HEK293 Ca counter: MrgX1 allosteric activator counter-screen hit in parental HEK293 cells | parental HEK293 calcium flux, Fluo-4 fluorescence ratio; stronger effect = higher value | shares compounds with MrgX1 antag | fluorescence ratio F(max-min)/F0 at 10 µM | hit rate 0.4% among 4,000;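 active = calcium fluorescence ratio, averaged over duplicates, at least 3 SD of the buffer-well ratio, meaning a nonspecific response in receptor-free cells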;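 note: untransfected parental HEK293 lacking MrgX1 used as counterscreen for MrgX1 allosteric activators; fluorescence change taken during the second addition on a kinetic imager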
# HEK293 Ca cntr2: MrgX1 activator counter-screen hit in parental HEK293 cells | fluorescence ratio F(max-min)/F0 at 10 µM | shares compounds with MrgX1 antag | hit rate 8.7% among 4,000 | Fluo-4 calcium fluorescence (FDSS); stronger effect = higher value;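 active = calcium fluorescence ratio at least three times the spread of buffer wells, meaning a non-specific response in parental cells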
# * hit, by the source's call; i = inactive; · = not tested or not shown.
SMILES,MrgX1 PAM,RGS4 inh,RGS4 act,MrgX1 agonist,MrgX1 antag,PHOSPHO1 block,MrgX1 ant reconf,HEK293 Ca flux,HEK293 Ca counter,HEK293 Ca cntr2
COc1ccccc1C(=O)Nc1ccnn1C1CCN(C(=O)c2ccoc2)CC1,i,i,i,i,-6.04*,30.1,i,i,i,i
Cc1ccc2oc(=O)c3cc(C(=O)NCCCN4CCCCCC4)sc3c2c1,i,i,i,i,i,27.9,·,·,·,·
Cc1cc(C)n(CCCNC(=O)c2ccc3c(c2)NC(=O)CS3)n1,i,i,i,i,-8*,5.5,i,i,i,i
CC(C)Oc1ccc(C(=O)N2CCCc3ccccc32)cc1,i,i,i,i,-6.27*,-1.0,i,i,i,i
N#Cc1ccccc1S(=O)(=O)N1CCN(CC(O)c2ccccc2)CC1 (stereo not drawn),i,i,i,i,i,18.0,·,·,·,·
Nc1ncnc2nc(SCC(=O)N3CCN(c4ccccc4)CC3)[nH]c12,i,i,i,i,-4.71*,-33.6,i,i,i,i
CCOC(=O)N1CCN(C2CCCN(C(=O)c3cccc(Cl)c3)C2)CC1 (stereo not drawn),i,i,i,i,i,27.0,·,·,·,·
S=c1[nH]nc(-c2ccc(Cl)cc2)n1-c1ccc(Cl)cc1,i,i,i,i,i,-149.2,·,·,·,·
COc1ccc2[nH]cc(CCNS(=O)(=O)c3ccccc3)c2c1,i,i,i,i,i,19.9,·,·,·,·
Cc1ccc(-c2nnc(SCC(N)=O)n2C)cc1,i,i,i,i,-4.95*,54.3,i,i,i,i
Cc1nc2ccc(Cl)cc2c(-c2ccccc2F)c1CC(=O)O,i,i,i,i,i,-18.5,·,·,·,·
COCCNC(=O)c1cc2oc3ccccc3c2n1C,i,i,i,i,-5.02*,-3.8,i,i,i,i
CCOC(=O)c1cc2c(=O)n3ccccc3nc2n(Cc2ccco2)c1=NC(=O)c1cccnc1,i,i,i,i,-14.9*,18.3,i,i,i,i
CC(Sc1ccccc1)C(=O)Nc1ccc(N2CCOCC2)cc1 (stereo not drawn),i,i,i,i,i,-15.7,·,·,·,·
CCOc1ccccc1CNC(=O)c1cc2oc3ccccc3c2n1C,i,i,i,i,i,-43.0,·,·,·,·
Cc1c(C#N)c2ccccc2n1CC(=O)NCC1CCCO1 (stereo not drawn),i,i,i,i,-5.08*,6.2,i,i,i,i
Cc1cc2c3nonc3ccc2n1-c1ccccc1,i,i,i,i,-5.19*,30.5,83.6%*,i,i,i
Cn1c(=O)oc2cc(S(=O)(=O)NCCC(=O)N3CCc4ccccc43)ccc21,i,i,i,i,-5.11*,-1.6,i,i,i,i
C=CCc1cccc(CNc2cnc3ccccc3c2)c1O,i,i,i,i,-6.62*,·,81.9%*,i,i,i
CCOC(=O)C1=C(O)CSC1=Nc1cccc2ccccc12,i,i,i,i,i,-2.7,·,·,·,·
CCOC(=O)N1CCC(N2CCN(c3cc(C)ccc3C)CC2)CC1,i,i,i,i,-8.8*,7.4,i,i,i,i

# Source: PubChem
